Rad51 HR inh: blocks human Rad51 in homologous recombination. hRad51 DNA strand exchange, fluorescence dequenching. inhibition, % at 10 µM. hit rate 0.085% among 200,000;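 active = inhibition above 40% at the single screening dose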;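 also: 0% = DMSO control wells and 100% = blanks with heterologous ssDNA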
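Material: hRad51 filaments on single-stranded DNA; Reagent: Donor/quencher-labelled 47-bp dsDNA substrate; Compound: 10 µM final, single point; Schedule: 37 °C 15-min filament assembly, 30-min compound preincubation, 15-min exchange; Technique: FRET fluorescence, excitation 485 nm, emission 520 nm; Benchmarks: control wells and blank wells on each plate.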
Biofilm kill mix: mixture kills Candida albicans biofilm cells; AID 1242; hit rate 0.02% among 120,000; inhibition, % at 7.6 µM; C. albicans biofilm persisters + clotrimazole, fluorescence viability; primary screen in compound mixtures of four per well;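 also: compounds exposed to preformed 24 h biofilms for 48 h; 0% = untreated biofilm control and 100% = clotrimazole plus chlorhexidine kill blank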
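Test system: C. albicans CAF4-2 wild-type biofilms; buffer or medium: RPMI/MOPS medium, pH 7.0; schedule: 24 h biofilm formation, then 48 h compound exposure, 37 °C; detection: Alamar Blue fluorescence; measure: percent inhibition of biofilm viability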
S1P3 antag-1: blocks the human S1P3 receptor. Q99500. CHO S1P3 NFAT-BLA reporter, FRET fluorescence, antagonist mode. inhibition, % at 4.98 µM. hit rate 0.27% among 170,000. AID 485;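 active = inhibition above the plate cutoff, the mean inhibition of test wells on that plate plus 3 SD, cut at about 28% in these data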;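 also: cells challenged with S1P at its EC80 of 0.8 µM; blue over green emission ratio from cleaved BLA substrate after 4 h stimulation; 0% = S1P-stimulated wells and 100% = unstimulated DMSO-only wells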
Target sequence (Q99500 whole entry, looked up): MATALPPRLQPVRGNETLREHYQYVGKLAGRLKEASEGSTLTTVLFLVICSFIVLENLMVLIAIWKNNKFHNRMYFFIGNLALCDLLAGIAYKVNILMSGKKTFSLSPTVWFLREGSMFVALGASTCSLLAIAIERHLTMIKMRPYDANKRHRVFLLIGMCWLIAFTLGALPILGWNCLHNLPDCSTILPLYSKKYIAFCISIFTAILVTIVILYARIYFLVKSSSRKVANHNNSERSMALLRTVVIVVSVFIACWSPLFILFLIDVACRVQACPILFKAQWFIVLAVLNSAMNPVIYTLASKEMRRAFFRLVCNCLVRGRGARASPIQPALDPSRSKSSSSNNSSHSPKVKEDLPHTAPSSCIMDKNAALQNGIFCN
S1P3 antag-2: confirmation of human S1P3 receptor antagonists; shares compounds with S1P3 antag-1; CHO S1P3 NFAT-BLA reporter, FRET, antagonist mode; inhibition, % at 4.98 µM; hit rate 30% among 240; AID 1429;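 active = inhibition above the hit threshold that was computed for the earlier primary screen, cut at about 30% in these data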;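 also: 0% = S1P-stimulated wells and 100% = unstimulated DMSO-only wells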
Numbers without * were called inactive; · = not tested or not shown; ! = repeats disagree. Only some compounds are listed: those with a hit (about 0.31% of all), similar ones and a draw of the others.

SMILES	Rad51 HR inh	Biofilm kill mix	S1P3 antag-1	others
CCN1CCN(C(=O)N2CCOCC2)CC1	2	11	-6
CC(C)CNC(=O)c1cccc(NC(=O)CCc2ccccc2)c1	·	12	2
O=C(NCc1ccco1)C(=S)N1CCCCC1	-2	5	28*	S1P3 antag-2=-10
CCOC(=O)/C(C#N)=C/c1ccc(N2CCN(C)CC2)cc1	0	17	5
O=c1c(Cc2ccc(F)cc2)c(O)ccn1CCc1ccccn1	27	14	5
NS(=O)(=O)c1ccc(CCNc2ncnc3sccc23)cc1	-3	·	-29
CN1CCN(C(=O)/C(C#N)=C/c2ccc(OC(F)F)cc2)CC1	44*	9	6
CNc1nc2cc([N+](=O)[O-])c([N+](=O)[O-])cc2nc1NC	0	17	54*	S1P3 antag-2=34*
CC(=O)Nc1ccc(NC(=O)/C=C/c2cccc(C(F)(F)F)c2)cc1	-1	11	-11
CC(C)(C)C1CCc2c(sc(N)c2C(N)=O)C1 (stereo unspecified)	-4	·	-20
COc1ccc(CCNC(=O)CSc2nc3[nH]ncc3c(=O)n2-c2ccccc2Br)cc1OC	3	19	-1
O=C(NC1=NCCS1)c1cccc(N2C(=O)c3ccccc3C2=O)c1	41*	18	-14
O=C(Nc1ccccc1N1CCN(c2ccc(F)cc2)CC1)c1ccccc1	0	·	62*
CCCNc1nc(OCC(F)(F)F)nc(OCC(F)(F)F)n1	-4	·	·
CCCN1C(=O)c2ccc(C(=O)NC3=NCCS3)cc2C1=O	1	·	20
Cn1cccc1C(=O)OCC(=O)N1CC(=O)Nc2ccccc21	7	2	-10
O=C(C1CC(=O)N(C2CCCCC2)C1)N1CCc2ccccc21 (stereo unspecified)	-4	16	-18
Cc1cc(C(=O)OC(C(=O)Nc2ccc(C)c(Cl)c2)c2ccccc2)c(C)o1 (stereo unspecified)	-1	18	53*	S1P3 antag-2=40*
COc1cccc(NS(=O)(=O)c2ccc(OC)c(OC)c2)c1	-2	·	63*
Cc1ccc(NC(=O)C(OC(=O)c2ccccc2Cl)c2ccccc2)cc1Cl (stereo unspecified)	1	14	29*	S1P3 antag-2=40*
CCCCC(=O)N/N=C/c1ccc(-c2ccc([N+](=O)[O-])cc2)o1	-18	2	18
Cc1ccc(NC(=O)C(OC(=O)c2ccc(NC(N)=O)cc2)c2ccccc2)cc1Cl (stereo unspecified)	-3	10	-5
S=c1[nH]ccn1-c1cccc(Cl)c1Cl	·	26	-11
O=[N+]([O-])c1ccc(/C=C/C2=NN(c3ccccc3)C(c3ccco3)C2)o1 (stereo unspecified)	-110	7	38*	S1P3 antag-2=9
CC(C)C(=O)Nc1cc(C(F)(F)F)ccc1-n1ccnc1	4	11	-22
SMILES	Rad51 HR inh	Biofilm kill mix	S1P3 antag-1	others
Fc1ccc(NC(=S)N2N=CCC2c2ccccc2)cc1 (stereo unspecified)	-5	·	·
COc1ccc(N2CCN(CC(=O)NC(=O)NC(C)(C)C)CC2)cc1	8	7	-12
O=C(Nc1ncc(Br)s1)C(Cc1ccccc1)n1cccc1 (stereo unspecified)	2	·	67*
CC1CCC(C(C)C)C(OC(=O)Cn2c(-c3ccc(Br)cc3)[n+](C)c3ccccc32)C1 (stereo unspecified)	2	11	4
CC(C)(C)NC(=S)N/N=C\c1ccc(-c2ccc([N+](=O)[O-])cc2)o1	-317	13	70*	S1P3 antag-2=73*
Cc1ccc(NC(=O)C(C)c2ccc([N+](=O)[O-])cc2)cc1Cl (stereo unspecified)	16	-6	49*	S1P3 antag-2=48*
Nc1nc(NCCOCCO)nc(NCC2CCCO2)c1[N+](=O)[O-] (stereo unspecified)	-3	13	-11
C(=C\c1ccco1)/C1=NN(c2ccccc2)C(c2ccco2)C1 (stereo unspecified)	-65	15	3
CCN1/C(=C2\SC(=S)N(Cc3ccccc3)C2=O)Sc2ccccc21	-24	7	-4
COc1ccc(C(=O)NCc2ccc(-n3cccc3)cc2)cc1OC	-5	18	41*	S1P3 antag-2=-15
O=C(COc1ccccc1)Nc1ccccc1N1CCN(c2ccc(F)cc2)CC1	-4	·	4
O=C(c1ccc2ccccc2n1)N1CCN(c2ccccc2)CC1	4	·	22
CCc1ccc(NC(=O)CC2C(=O)N(c3ccc(C)cc3)C(=O)N2C2CC2)cc1 (stereo unspecified)	-4	2	-18
COc1ccccc1N1CCN(C(=O)CN2C(=O)c3ccccc3S2(=O)=O)CC1	20	18	-8
COc1ccc(C)c2sc(N(CCCN(C)C)C(=O)c3ccc(S(=O)(=O)N(C)C)cc3)nc12	47*	16	-4
CC(=O)n1cc([C@H]2C=C(C(=O)N3CCOCC3)O[C@@H](OCCCCO)C2)c2ccccc21	-14	·	·
